For assay [1], the system named is Rattus norvegicus. Kind of assay: Neurite length after administration (0.1 uM) in rat cortical neurons. In kind it is functional. The method in brief:
(§1)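 E18 Sprague-Dawley rat fetal cortical neurons were plated at 5000 cells/cm² on poly-L-lysine in DMEM with 10% FBS and penicillin/streptomycin for 24 h. They were then switched to serum-free Neurobasal with 2% B27 containing the sample, with 0.5% ethanol as vehicle control. Cells were fixed in PFA and stained with anti-MAP2 (1:1000, overnight, 4 °C) and peroxidase/DAB. Primary process length was averaged over 100 random neurons.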

The test system of assay [2] is Rattus norvegicus. Kind of assay: Neurite length after administration (1 uM) in rat cortical neurons. In kind it is functional. The method in brief: as §1

The values below come from ChEMBL document CHEMBL1146744, “Efficient synthesis and structure-activity relationship of honokiol, a neurotrophic biphenyl-type neolignan” (2004).

With `C=CCc1cc(-c2cc(CCC)ccc2O)ccc1O`, the Activity in the assay on Rattus norvegicus [1] turned out to be 103 µm; in the assay on Rattus norvegicus [2], 120 µm.
In the case of `C=CCc1ccc(OC)c(-c2ccc(O)c(CC=C)c2)c1`, the Activity came out at 133 µm in the assay on Rattus norvegicus [1] and 123 µm in the assay on Rattus norvegicus [2].
The matching figures for `C=CCc1ccc(O)c(-c2ccc(O)c(CCC)c2)c1`: 128 µm and 150 µm.
With `C=CCc1ccc(O)c(-c2ccc(OC)c(CC=C)c2)c1` [METHYLHONOKIOL], the Activity in the assay with Rattus norvegicus [1] was 113 µm; with Rattus norvegicus [2], 114 µm.
On to `C=CCc1ccc(OC)c(-c2ccc(OC)c(CC=C)c2)c1`, for which the figures for the Activity in the assay on Rattus norvegicus [1] and in the assay with Rattus norvegicus [2] were 112 µm and 111 µm, respectively.
In the case of `CCCc1ccc(O)c(-c2ccc(O)c(CCC)c2)c1`, the Activity in the assay with Rattus norvegicus [1] came to 101 µm; in the assay with Rattus norvegicus [2], 102 µm.
For the compound `C=CCc1ccc(O)c(-c2ccc(O)c(CC=C)c2)c1` [HONOKIOL], the Activity with Rattus norvegicus [1] amounted to 139 µm; in the assay on Rattus norvegicus [2], 142 µm.
